Measurements as given in ChEMBL document CHEMBL2424622, “Development of amino-pyrimidine inhibitors of c-Jun N-terminal kinase (JNK): kinase profiling guided optimization of a 1,2,3-benzotriazole lead” (Bioorg Med Chem Lett, 2013).

Key:
[1] = biological target: T1, Serine/threonine-protein kinase DCLK1 (Homo sapiens) (UniProt O15075); test: Competitive binding affinity to DCAMKL1 (unknown origin) at 10 uM in presence of ATP relative to control
T1 sequence (whole entry): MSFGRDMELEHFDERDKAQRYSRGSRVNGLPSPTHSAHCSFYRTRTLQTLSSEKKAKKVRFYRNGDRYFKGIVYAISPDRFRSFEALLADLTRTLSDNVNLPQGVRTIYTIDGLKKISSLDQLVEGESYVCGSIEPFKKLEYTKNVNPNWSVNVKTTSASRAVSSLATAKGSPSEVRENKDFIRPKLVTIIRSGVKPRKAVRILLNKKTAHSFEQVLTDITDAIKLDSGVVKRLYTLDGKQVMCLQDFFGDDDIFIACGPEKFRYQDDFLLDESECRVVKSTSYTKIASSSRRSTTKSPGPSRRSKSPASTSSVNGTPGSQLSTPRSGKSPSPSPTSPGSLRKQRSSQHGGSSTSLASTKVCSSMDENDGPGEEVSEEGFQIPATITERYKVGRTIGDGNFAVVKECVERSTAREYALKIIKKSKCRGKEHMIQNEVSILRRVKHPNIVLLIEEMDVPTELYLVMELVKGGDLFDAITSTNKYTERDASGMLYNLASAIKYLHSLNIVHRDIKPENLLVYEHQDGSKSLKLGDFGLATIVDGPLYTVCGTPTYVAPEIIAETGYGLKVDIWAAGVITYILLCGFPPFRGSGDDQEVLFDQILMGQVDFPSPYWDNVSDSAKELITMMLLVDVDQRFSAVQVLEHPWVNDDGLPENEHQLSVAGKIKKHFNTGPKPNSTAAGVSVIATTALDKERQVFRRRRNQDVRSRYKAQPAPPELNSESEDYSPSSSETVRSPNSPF

[2] = biological target: Ribosomal protein S6 kinase alpha-2 (Homo sapiens) (UniProt Q15349); test: Competitive binding affinity to RPS6KA2 kinase domain 2 (unknown origin) at 10 uM in presence of ATP relative to control
Ribosomal protein S6 kinase alpha-2 (Homo sapiens), sequence (Q15349 whole entry, the tested form may be a part): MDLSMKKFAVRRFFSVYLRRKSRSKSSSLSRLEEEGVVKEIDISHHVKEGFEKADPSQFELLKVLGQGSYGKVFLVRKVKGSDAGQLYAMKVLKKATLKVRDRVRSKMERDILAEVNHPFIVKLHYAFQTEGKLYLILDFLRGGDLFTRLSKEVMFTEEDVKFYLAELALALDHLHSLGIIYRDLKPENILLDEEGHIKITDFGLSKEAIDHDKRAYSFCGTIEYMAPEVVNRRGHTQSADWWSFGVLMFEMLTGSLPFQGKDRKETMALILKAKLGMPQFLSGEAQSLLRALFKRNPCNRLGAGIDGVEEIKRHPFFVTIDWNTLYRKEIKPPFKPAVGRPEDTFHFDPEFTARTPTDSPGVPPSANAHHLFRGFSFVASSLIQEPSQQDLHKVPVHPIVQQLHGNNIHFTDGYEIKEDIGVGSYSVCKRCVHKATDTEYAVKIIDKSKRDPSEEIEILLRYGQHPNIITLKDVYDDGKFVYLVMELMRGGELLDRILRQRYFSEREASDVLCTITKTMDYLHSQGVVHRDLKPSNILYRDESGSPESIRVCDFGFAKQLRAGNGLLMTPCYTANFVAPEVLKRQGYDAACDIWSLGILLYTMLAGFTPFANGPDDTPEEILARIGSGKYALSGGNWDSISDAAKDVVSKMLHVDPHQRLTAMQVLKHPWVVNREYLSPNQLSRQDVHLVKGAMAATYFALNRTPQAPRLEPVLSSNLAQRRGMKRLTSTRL

[3] = biological target: Hepatocyte growth factor receptor (Homo sapiens) (UniProt P08581); test: Competitive binding affinity to MET (unknown origin) at 10 uM in presence of ATP relative to control
[4] = biological target: T2, Serine/threonine-protein kinase DCLK3 (Homo sapiens) (UniProt Q9C098); test: Competitive binding affinity to DCAMKL3 (unknown origin) at 10 uM in presence of ATP relative to control
T2 sequence (whole entry): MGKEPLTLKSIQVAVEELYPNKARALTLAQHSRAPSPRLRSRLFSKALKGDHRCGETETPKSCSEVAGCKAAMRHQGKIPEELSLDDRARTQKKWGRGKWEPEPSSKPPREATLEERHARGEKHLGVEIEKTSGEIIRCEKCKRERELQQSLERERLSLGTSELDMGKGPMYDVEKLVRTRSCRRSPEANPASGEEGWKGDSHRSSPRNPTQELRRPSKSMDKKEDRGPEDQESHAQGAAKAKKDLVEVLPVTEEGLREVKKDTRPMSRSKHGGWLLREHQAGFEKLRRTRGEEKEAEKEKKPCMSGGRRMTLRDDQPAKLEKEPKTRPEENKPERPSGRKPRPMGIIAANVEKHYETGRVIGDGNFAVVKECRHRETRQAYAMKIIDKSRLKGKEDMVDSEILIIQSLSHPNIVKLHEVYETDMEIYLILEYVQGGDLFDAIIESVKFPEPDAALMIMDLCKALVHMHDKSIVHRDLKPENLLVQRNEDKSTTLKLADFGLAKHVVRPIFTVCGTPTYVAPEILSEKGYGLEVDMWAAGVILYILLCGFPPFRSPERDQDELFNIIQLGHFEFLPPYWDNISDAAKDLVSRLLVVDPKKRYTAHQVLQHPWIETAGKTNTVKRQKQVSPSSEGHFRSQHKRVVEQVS

[5] = tested on: Mast/stem cell growth factor receptor Kit (Homo sapiens), P10721 [V559D,V654A]; test: Competitive binding affinity to KIT V559D/V654A double mutant (unknown origin) at 10 uM in presence of ATP relative to control
Mast/stem cell growth factor receptor Kit (Homo sapiens), P10721 [V559D,V654A], sequence (P10721 whole entry V559D/V654A): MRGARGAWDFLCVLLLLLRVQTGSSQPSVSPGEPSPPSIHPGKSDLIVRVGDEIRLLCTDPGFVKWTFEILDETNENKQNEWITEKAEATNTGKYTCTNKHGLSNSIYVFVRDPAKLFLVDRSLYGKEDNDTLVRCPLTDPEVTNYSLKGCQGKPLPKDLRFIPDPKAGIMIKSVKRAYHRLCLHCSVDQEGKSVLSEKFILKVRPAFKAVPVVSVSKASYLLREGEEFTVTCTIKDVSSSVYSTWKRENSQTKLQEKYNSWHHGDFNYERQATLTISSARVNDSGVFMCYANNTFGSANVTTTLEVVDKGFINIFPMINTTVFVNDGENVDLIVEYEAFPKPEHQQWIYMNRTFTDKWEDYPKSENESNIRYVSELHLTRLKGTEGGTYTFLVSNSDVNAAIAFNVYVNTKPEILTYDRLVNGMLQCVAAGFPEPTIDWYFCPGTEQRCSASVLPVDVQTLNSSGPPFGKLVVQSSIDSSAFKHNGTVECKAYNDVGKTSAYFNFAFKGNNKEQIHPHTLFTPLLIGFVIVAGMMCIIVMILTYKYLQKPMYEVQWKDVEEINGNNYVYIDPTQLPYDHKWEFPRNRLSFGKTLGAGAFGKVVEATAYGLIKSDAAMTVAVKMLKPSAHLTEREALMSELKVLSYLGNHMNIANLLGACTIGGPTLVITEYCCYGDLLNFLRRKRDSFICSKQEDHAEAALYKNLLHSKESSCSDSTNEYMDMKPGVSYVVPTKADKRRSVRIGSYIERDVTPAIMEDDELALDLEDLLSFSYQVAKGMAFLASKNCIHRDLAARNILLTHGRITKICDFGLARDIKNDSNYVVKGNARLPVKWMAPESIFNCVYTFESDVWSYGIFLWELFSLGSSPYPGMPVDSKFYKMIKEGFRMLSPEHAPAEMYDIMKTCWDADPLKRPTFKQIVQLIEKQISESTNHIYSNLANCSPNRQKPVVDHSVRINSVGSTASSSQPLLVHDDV
In short: (§1)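 In vitro ATP-site competition binding assay, part of profiling against a diverse panel of 128 kinases. Each compound was tested at a single concentration of 10 µM. Kinome selectivity was summarized as S15 selectivity scores.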

[6] = biological target: Mitogen-activated protein kinase 3 (Homo sapiens, UniProt P27361); test: Competitive binding affinity to ERK1 (unknown origin) at 10 uM in presence of ATP relative to control; in short: as §1
Mitogen-activated protein kinase 3, sequence (P27361 whole entry): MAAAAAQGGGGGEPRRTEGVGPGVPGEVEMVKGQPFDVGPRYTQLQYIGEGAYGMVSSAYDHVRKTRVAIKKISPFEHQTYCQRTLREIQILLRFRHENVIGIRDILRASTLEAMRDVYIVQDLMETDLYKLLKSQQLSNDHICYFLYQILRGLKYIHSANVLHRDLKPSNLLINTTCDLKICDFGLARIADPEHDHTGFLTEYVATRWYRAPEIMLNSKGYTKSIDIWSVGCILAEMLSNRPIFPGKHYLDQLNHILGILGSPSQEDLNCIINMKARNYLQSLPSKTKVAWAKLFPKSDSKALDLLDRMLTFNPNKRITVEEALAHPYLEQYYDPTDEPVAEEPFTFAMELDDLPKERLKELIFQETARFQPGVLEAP

[7] = biological target: SRSF protein kinase 1 (Homo sapiens) (UniProt Q96SB4); test: Competitive binding affinity to SRPK1 (unknown origin) at 10 uM in presence of ATP relative to control
SRSF protein kinase 1 (Homo sapiens), sequence (Q96SB4 whole entry): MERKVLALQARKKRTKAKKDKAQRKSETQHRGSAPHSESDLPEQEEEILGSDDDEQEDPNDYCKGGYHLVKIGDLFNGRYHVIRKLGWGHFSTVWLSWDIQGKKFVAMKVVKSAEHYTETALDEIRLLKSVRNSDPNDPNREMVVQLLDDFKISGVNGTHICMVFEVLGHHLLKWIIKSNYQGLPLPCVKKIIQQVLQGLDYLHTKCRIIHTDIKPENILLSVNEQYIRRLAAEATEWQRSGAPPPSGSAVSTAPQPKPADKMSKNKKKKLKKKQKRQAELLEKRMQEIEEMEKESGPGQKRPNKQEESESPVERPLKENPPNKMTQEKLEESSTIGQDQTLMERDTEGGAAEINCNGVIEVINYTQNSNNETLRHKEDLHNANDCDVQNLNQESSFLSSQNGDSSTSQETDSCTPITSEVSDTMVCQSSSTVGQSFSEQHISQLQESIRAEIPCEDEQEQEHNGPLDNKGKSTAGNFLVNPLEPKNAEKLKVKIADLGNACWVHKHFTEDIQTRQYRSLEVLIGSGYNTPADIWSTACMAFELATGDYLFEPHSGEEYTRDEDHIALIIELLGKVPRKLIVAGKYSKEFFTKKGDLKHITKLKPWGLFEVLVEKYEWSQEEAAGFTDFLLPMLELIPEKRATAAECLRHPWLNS

[8] = biological target: Serine/threonine-protein kinase tousled-like 2 (Homo sapiens) (UniProt Q86UE8); test: Competitive binding affinity to TLK2 (unknown origin) at 10 uM in presence of ATP relative to control
Serine/threonine-protein kinase tousled-like 2 (Homo sapiens), sequence (Q86UE8 whole entry, looked up): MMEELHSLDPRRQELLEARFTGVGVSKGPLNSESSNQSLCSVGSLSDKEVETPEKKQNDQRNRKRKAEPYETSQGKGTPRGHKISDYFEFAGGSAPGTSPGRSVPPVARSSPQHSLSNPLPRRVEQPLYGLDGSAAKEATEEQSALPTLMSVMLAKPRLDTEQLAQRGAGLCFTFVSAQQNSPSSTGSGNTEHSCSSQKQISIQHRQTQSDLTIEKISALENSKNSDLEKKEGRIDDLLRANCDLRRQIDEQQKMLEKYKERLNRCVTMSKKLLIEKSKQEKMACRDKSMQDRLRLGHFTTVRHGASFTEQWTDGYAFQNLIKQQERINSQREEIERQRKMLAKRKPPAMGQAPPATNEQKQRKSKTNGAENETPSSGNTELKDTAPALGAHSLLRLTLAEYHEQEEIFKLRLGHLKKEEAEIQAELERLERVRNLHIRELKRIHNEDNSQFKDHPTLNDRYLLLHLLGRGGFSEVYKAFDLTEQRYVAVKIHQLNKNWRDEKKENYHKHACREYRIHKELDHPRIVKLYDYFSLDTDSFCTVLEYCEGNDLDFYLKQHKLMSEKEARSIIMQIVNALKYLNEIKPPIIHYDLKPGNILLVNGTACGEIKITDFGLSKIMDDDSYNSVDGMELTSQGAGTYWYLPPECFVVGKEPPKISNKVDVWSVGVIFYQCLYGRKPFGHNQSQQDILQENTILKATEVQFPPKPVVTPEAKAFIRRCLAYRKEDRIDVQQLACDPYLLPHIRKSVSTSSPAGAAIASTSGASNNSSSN

[9] = tested on: Tyrosine-protein kinase ABL1 (Homo sapiens), P00519 [T315I]; test: Competitive binding affinity to ABL1 T315I mutant (unknown origin) at 10 uM in presence of ATP relative to control
In short: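 In vitro ATP-site competition binding assay across a diverse panel of 128 kinases, with each compound tested at a single concentration. Kinase binding is expressed relative to control.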

[10] = biological target: Cyclin-dependent kinase 19 (Homo sapiens) (UniProt Q9BWU1); test: Competitive binding affinity to CDK19 (unknown origin) at 10 uM in presence of ATP relative to control
Cyclin-dependent kinase 19 (Homo sapiens), sequence (Q9BWU1 whole entry, looked up, the tested form may be a part): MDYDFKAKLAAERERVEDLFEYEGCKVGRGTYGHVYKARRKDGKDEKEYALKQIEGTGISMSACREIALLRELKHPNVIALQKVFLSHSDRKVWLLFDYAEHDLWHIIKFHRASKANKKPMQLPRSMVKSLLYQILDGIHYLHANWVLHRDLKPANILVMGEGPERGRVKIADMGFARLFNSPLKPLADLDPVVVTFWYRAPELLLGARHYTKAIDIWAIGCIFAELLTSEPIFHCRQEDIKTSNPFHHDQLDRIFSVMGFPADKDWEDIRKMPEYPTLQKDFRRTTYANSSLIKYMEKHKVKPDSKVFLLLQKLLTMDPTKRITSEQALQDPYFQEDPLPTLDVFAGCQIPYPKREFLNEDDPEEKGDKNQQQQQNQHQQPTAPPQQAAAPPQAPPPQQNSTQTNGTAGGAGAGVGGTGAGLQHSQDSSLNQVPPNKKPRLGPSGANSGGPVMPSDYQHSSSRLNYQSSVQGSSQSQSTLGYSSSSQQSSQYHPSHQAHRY

[11] = biological target: Ribosomal protein S6 kinase alpha-6 (Homo sapiens) (UniProt Q9UK32); test: Competitive binding affinity to RPS6KA6 kinase domain 1 (unknown origin) at 10 uM in presence of ATP relative to control
[12] = biological target: Phosphatidylinositol 4-phosphate 5-kinase type-1 alpha (Homo sapiens) (UniProt Q99755); test: Competitive binding affinity to PIP5K1A (unknown origin) at 10 uM in presence of ATP relative to control
Phosphatidylinositol 4-phosphate 5-kinase type-1 alpha (Homo sapiens), sequence (Q99755 whole entry): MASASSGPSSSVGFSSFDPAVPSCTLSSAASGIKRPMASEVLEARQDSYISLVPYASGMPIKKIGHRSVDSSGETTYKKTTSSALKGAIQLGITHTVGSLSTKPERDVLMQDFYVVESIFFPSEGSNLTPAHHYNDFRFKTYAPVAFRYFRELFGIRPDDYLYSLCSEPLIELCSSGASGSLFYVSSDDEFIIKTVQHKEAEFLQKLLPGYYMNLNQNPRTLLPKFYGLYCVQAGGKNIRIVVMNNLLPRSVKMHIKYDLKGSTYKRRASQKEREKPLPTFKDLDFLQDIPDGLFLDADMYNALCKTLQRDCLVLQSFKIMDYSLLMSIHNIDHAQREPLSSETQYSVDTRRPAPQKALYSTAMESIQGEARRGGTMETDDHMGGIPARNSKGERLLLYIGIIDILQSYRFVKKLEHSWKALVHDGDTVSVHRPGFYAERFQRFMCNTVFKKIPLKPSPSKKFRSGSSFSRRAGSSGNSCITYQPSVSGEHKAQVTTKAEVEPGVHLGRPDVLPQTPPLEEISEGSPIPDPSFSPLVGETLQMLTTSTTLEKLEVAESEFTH

[13] = biological target: T3, Serine/threonine-protein kinase STK11 (Homo sapiens) (UniProt Q15831); test: Competitive binding affinity to STK11 (unknown origin) at 10 uM in presence of ATP relative to control
T3 sequence (whole entry): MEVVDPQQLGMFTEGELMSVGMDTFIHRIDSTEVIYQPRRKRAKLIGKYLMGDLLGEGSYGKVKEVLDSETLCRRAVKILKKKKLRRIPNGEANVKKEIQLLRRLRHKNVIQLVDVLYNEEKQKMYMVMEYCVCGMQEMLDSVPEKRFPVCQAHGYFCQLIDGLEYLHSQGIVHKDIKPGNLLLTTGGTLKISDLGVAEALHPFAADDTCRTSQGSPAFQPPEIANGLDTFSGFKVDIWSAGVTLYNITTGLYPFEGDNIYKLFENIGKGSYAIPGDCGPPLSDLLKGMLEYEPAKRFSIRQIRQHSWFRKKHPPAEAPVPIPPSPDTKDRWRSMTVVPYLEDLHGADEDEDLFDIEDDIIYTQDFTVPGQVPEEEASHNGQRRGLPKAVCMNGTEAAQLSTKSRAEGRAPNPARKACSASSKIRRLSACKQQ

| inhibition [1] [%] | inhibition [2] [%] | inhibition [3] [%] | inhibition [4] [%] | inhibition [5] [%] | inhibition [6] [%] | inhibition [7] [%] | inhibition [8] [%] | inhibition [9] [%] | inhibition [10] [%] | inhibition [11] [%] | inhibition [12] [%] | inhibition [13] [%] | Structure (SMILES) |
| --- | --- | --- | --- | --- | --- | --- | --- | --- | --- | --- | --- | --- | --- |
| 66 | 87 | 97 | 92 | 67 | < 50 | < 50 | < 50 | < 50 | 82 | < 50 | 94 |  | O[C@H]1CC[C@H](Nc2nccc(-n3nnc4ccccc43)n2)CC1 |
|  |  |  | > 85 |  | > 85 |  |  |  |  |  |  |  | CS(=O)(=O)CCCOc1cccc2c1ccn2-c1ccnc(N[C@H]2CC[C@H](C(=O)N3CCC(O)CC3)CC2)n1 |
| < 50 | < 50 | 96 | 73 | 87 | < 50 | < 50 | < 50 | < 50 | < 50 | < 50 | 88 |  | O[C@H]1CC[C@H](Nc2nccc(-n3ncc4ccccc43)n2)CC1 |
|  |  | 98 |  | 82 | 80 | 100 | 96 | 96 |  | 79 |  |  | O[C@H]1CC[C@H](Nc2nccc(-c3n[nH]c4ccccc34)n2)CC1 |
| < 50 | < 50 | 93 | 84 | 64 | < 50 | < 50 | < 50 | < 50 | 70 | < 50 | < 50 |  | O[C@H]1CC[C@H](Nc2nccc(-n3ccc4ccccc43)n2)CC1 |
|  |  |  |  |  |  |  |  |  |  |  |  | < 50 | O=C([C@H]1CC[C@H](Nc2nccc(-n3nnc4ccccc43)n2)CC1)N1CCOCC1 |
|  |  |  |  |  |  |  |  |  |  |  |  | 98 | N[C@H]1CC[C@H](Nc2nccc(-n3nnc4ccccc43)n2)CC1 |
